How the values were obtained:
[1] = system: Leishmania tropica; test: The compound was tested for growth inhibition against DNM-R150 (Leishmania tropica) parasites, at a concentration of 15 uM; format: functional
Procedure, shortened: (§1)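 Multidrug-resistant L. tropica DNM-R150 line, kept under continuous 150 µM daunomycin and overexpressing a Pgp-like transporter. Parasites were grown at 28 °C in modified RPMI 1640 with 20% heat-inactivated fetal bovine serum and tested for growth sensitivity to the sesquiterpene.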

[2] = system: Leishmania tropica; test: The compound was tested for growth inhibition against Wild type parasites, at a concentration of 15 uM; format: functional
Procedure, shortened: (§2)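 Wild-type L. tropica LRC clone, obtained by agar plating. Cultured at 28 °C in modified RPMI 1640 with 20% heat-inactivated fetal bovine serum. Growth sensitivity to the sesquiterpene was assessed.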

[3] = system: Leishmania tropica; test: The compound was tested for growth inhibition against Wild type parasites, at a concentration of 30 uM; format: functional; procedure, shortened: as §2
[4] = The compound was tested for binding activity against nucleotide-binding domain 2, with quenching at 50 uM
Procedure, shortened: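 Recombinant Leishmania Pgp-like transporter NBD2, expressed in E. coli M15 [pREP4] and affinity-purified, at 0.2–0.5 µM final in pH 8.5 potassium phosphate buffer with 1 M NaCl, glycerol, HECAMEG and 10 mM imidazole, 25 °C. Sesquiterpene in DMSO (≤2% final) titrated in. Intrinsic fluorescence read at 300–350 nm emission (288 nm excitation), corrected for inner-filter and dilution. Quenching at 50 µM was read graphically from the curve.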

[5] = system: Leishmania tropica; test: The compound was tested for growth inhibition against DNM-R150 (Leishmania tropica) parasites, at a concentration of 30 uM; format: functional; procedure, shortened: as §1
[6] = system: Leishmania tropica; test: The compound was tested for growth inhibition against DNM-R150 (Leishmania tropica) parasites, at a concentration of 15 uM.; format: functional; procedure, shortened: as §1
[7] = system: Leishmania tropica; test: The compound was tested for growth inhibition against DNM-R150 (Leishmania tropica) parasites, at a concentration of 30 uM.; format: functional; procedure, shortened: as §1
[8] = system: Leishmania tropica; test: The compound was tested for growth inhibition against Wild type parasites, at a concentration of 15 uM.; format: functional; procedure, shortened: as §2
[9] = system: Leishmania tropica; test: The compound was tested for growth inhibition against Wild type parasites, at a concentration of 30 uM.; format: functional; procedure, shortened: as §2

Compound | Growth inhibition [1] [%] | Growth inhibition [2] [%] | Growth inhibition [3] [%] | Quenching [4] [%] | Growth inhibition [5] [%] | Growth inhibition [6] [%] | Growth inhibition [7] [%] | Growth inhibition [8] [%] | Growth inhibition [9] [%]
CCC(C)C(=O)OC[C@]12[C@H](OC(=O)c3ccccc3)[C@@H](OC(C)=O)[C@@H]3[C@@H](O)[C@]1(OC3(C)C)[C@@](C)(O)C[C@H](OC(=O)c1cccnc1)[C@@H]2O (some centres undefined) | 20.8 | 9.3 | 8.4 | 31.1 | 88.3 | – | – | – | –
CCC(C)C(=O)OC[C@]12[C@H](OC(=O)c3ccccc3)[C@@H](OC(C)=O)[C@@H]3[C@@H](O)[C@]1(OC3(C)C)[C@@](C)(O)C[C@H](OC(C)=O)[C@@H]2OC(C)=O (some centres undefined) | – | – | – | 30.8 | – | 26.8 | 91.7 | 7.5 | 11.1
CC(=O)OC[C@@]12[C@@H](OC(C)=O)CC[C@](C)(O)[C@]13OC(C)(C)[C@H]([C@H](OC(C)=O)[C@H]2OC(=O)c1ccccc1)[C@H]3OC(C)=O | – | – | – | 27 | – | 16.3 | 49.8 | 13.5 | 16.9
CCC(C)C(=O)OC[C@@]12[C@@H](OC(C)=O)CC[C@](C)(O)[C@]13OC(C)(C)[C@H]([C@@H](OC(=O)c1cccnc1)[C@@H]2OC(=O)c1ccccc1)[C@H]3OC(C)=O (some centres undefined) | 92.9 | 6.9 | 13.8 | 34.3 | 96.1 | – | – | – | –
CCC(C)C(=O)OC[C@]12[C@H](OC(=O)c3ccccc3)[C@@H](OC(C)=O)[C@@H]3[C@@H](O)[C@]1(OC3(C)C)[C@@](C)(O)C[C@H](O)[C@@H]2OC(=O)c1ccccc1 (some centres undefined) | 90.5 | 9.8 | 30 | 31.4 | 96 | – | – | – | –
CCC(C)C(=O)OC[C@]12[C@H](OC(=O)c3ccccc3)[C@@H](OC(C)=O)[C@@H]3[C@@H](OC(C)=O)[C@]1(OC3(C)C)[C@@](C)(O)C[C@H](OC(C)=O)[C@@H]2OC(C)=O (some centres undefined) | – | – | – | 22.8 | – | 40.9 | 86.1 | 4.9 | 9.5
CCC(C)C(=O)OC[C@]12[C@H](OC(=O)c3ccccc3)[C@@H](OC(=O)C(C)CC)[C@@H]3[C@@H](O)[C@]1(OC3(C)C)[C@@](C)(O)C[C@H](O)[C@@H]2OC(C)=O (some centres undefined) | 83.1 | 5.3 | 4 | 27.5 | 92.6 | – | – | – | –
CCC(C)C(=O)OC[C@]12[C@H](OC(=O)c3ccccc3)[C@@H](OC(C)=O)[C@@H]3[C@@H](OC(C)=O)[C@]1(OC3(C)C)[C@@](C)(O)C[C@H](O)[C@@H]2OC(=O)c1ccccc1 (some centres undefined) | 77.8 | 25.5 | 62.9 | – | 95.4 | – | – | – | –
CCC(C)C(=O)OC[C@]12[C@@H](OC(=O)c3ccccc3)[C@H](OC(=O)c3cccnc3)[C@@H]3[C@@H](OC(C)=O)[C@]1(OC3(C)C)[C@@](C)(O)C[C@H](OC(C)=O)[C@@H]2OC(C)=O (some centres undefined) | – | – | – | 31.8 | – | 32.3 | 82.5 | 7.5 | 6.2
